Test results: ChEMBL document CHEMBL1132562, “Ajoene is an inhibitor and subversive substrate of human glutathione reductase and Trypanosoma cruzi trypanothione reductase: crystallographic, kinetic, and spectroscopic studies” (J Med Chem, 1999)

Tests used:
[1] = substrate: C=CCSSSCC=C; experiment: (§1) Km value determined against human Glutathione reductase (GR) by oxidation of NADPH
Summary of the method: (§2)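 Recombinant human glutathione reductase in GR assay buffer (phosphate, 200 mM KCl, 1 mM EDTA, pH 6.9) at 25 °C with 150 μM NADPH and ajoene or DATS as substrate. NADPH consumption read at 340 nm. Where GSH is present, it is added to the mixture. Controls held NADPH and enzyme only (intrinsic oxidase activity).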

[2] = substrate: C=CCSS/C=C/C[S+]([O-])CC=C; experiment: as §1; summary of the method: as §2
[3] = substrate: C=CCSS/C=C\C[S+]([O-])CC=C; experiment: as §1; summary of the method: as §2
[4] = substrate: C=CCSS/C=C/C[S+]([O-])CC=C; experiment: Kcat value determined against Trypanothione reductase (TR) by oxidation of NADPH; details: Trypanosoma cruzi
Summary of the method: (§3)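 T. cruzi trypanothione reductase, recombinant, with NADPH and ajoene as substrate in TR assay buffer (40 mM Hepes, 1 mM EDTA, pH 7.5) at 25 °C. NADPH oxidation followed as absorbance decrease at 340 nm. Controls held only NADPH and enzyme, giving the intrinsic oxidase activity.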

[5] = substrate: C=CCSS/C=C\C[S+]([O-])CC=C; experiment: Km value determined against Trypanothione reductase (TR) by oxidation of NADPH; details: Trypanosoma cruzi
[6] = substrate: C=CCSS/C=C/C[S+]([O-])CC=C; experiment: (§4) Km value determined against Trypanothione reductase (TR); details: Trypanosoma cruzi; summary of the method: as §3
[7] = substrate: C=CCSS/C=C\C[S+]([O-])CC=C; experiment: as §4; details: Trypanosoma cruzi; summary of the method: as §3

B1: Glutathione reductase, mitochondrial (Homo sapiens), P00390 (protein)
chain: MALLPRALSAGAGPSWRRAARAFRGFLLLLPEPAALTRALSRAMACRQEPQPQGPPPAAGAVASYDYLVIGGGSGGLASARRAAELGARAAVVESHKLGGTCVNVGCVPKKVMWNTAVHSEFMHDHADYGFPSCEGKFNWRVIKEKRDAYVSRLNAIYQNNLTKSHIEIIRGHAAFTSDPKPTIEVSGKKYTAPHILIATGGMPSTPHESQIPGASLGITSDGFFQLEELPGRSVIVGAGYIAVEMAGILSALGSKTSLMIRHDKVLRSFDSMISTNCTEELENAGVEVLKFSQVKEVKKTLSGLEVSMVTAVPGRLPVMTMIPDVDCLLWAIGRVPNTKDLSLNKLGIQTDDKGHIIVDEFQNTNVKGIYAVGDVCGKALLTPVAIAAGRKLAHRLFEYKEDSKLDYNNIPTVVFSHPPIGTVGLTEDEAIHKYGIENVKTYSTSFTPMYHAVTKRKTKCVMKMVCANKEEKVVGIHMQGLGCDEMLQGFAVAVKMGATKADFDNTVAIHPTSSEELVTLR
[1]
  Km: 160 µM
[2]
  Km: 800 µM
[3]
  Km: 380 µM

B2: Trypanothione reductase (Trypanosoma cruzi), P28593 (protein)
chain: MMSKIFDLVVIGAGSGGLEAAWNAATLYKKRVAVIDVQMVHGPPFFSALGGTCVNVGCVPKKLMVTGAQYMEHLRESAGFGWEFDRTTLRAEWKKLIAVKDEAVLNINKSYEEMFRDTEGLEFFLGWGSLESKNVVNVRESADPASAVKERLETENILLASGSWPHMPNIPGIEHCISSNEAFYLPEPPRRVLTVGGGFISVEFAGIFNAYKPKDGQVTLCYRGEMILRGFDHTLREELTKQLTANGIQILTKENPAKVELNADGSKSVTFESGKKMDFDLVMMAIGRSPRTKDLQLQNAGVMIKNGGVQVDEYSRTNVSNIYAIGDVTNRVMLTPVAINEAAALVDTVFGTNPRKTDHTRVASAVFSIPPIGTCGLIEEVASKRYEVVAVYLSSFTPLMHNISGSKYKTFVAKIITNHSDGTVLGVHLLGDNAPEIIQGVGICLKLNAKISDFYNTIGVHPTSAEELCSMRTPSYYYVKGEKMEKPSEASL
[4]
  Km: > 2000 µM
[5]
  Km: > 2000 µM
[6]
  Km: > 2000 µM
[7]
  Km: ≥ 2000 µM
